From PubChem
In the library only some 3% were active in any assay of this set; here they are far more common.
Wnt act: activators of Wnt/beta-catenin signaling; Wnt/beta-catenin reporter cell assay, activator, plate reader; activation, % at 9.35 µM; actives 1.2% (n = 300,000); AID 743398; in the data active = activation above about 30%, passing the limit was not always enough; inconclusive = no clear call, values can overlap the other calls
esBAF inh: blocks esBAF chromatin remodeling in mouse ES cells; actives 2% (n = 350,000); Bmi1-luciferase knock-in reporter, 24 h; 100% = twice the neutral-well signal; reporter increase, % at 12.5 µM; in the data active = activation above about 40%; inconclusive = no clear call, values can overlap the other calls;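 note: a rise in the Bmi1 reporter signal indicates esBAF inhibition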
CASP6 VEID inh: blocks human caspase-6 cleavage activity; P55212; purified caspase-6, Z-VEID-R110 cleavage fluorescence; inhibition, % at 12.5 µM; actives 0.53% (n = 350,000); AID 686996;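 active = mean inhibition across replicates at least about 35%, with every replicate also reaching that limit, limit read from the data; inconclusive = only one of the two criteria met; inactive = neither criterion met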
MITF TRPM1 HTS: activators of MITF-driven TRPM1 promoter activity in SK-MEL-5 cells | SK-MEL-5 TRPM1-promoter luciferase, 24 h; % of positive control, neutral wells = 0 | activation, % at 12.5 µM | actives 0.75% (n = 300,000);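 active = mean activation of at least 80% with every replicate also reaching 80%; inconclusive = mean reaches 80% but some replicate falls short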
XiGFP reactiv: activators of X-chromosome reactivation in mouse fibroblasts | XiGFP mouse fibroblasts, % GFP-positive cells imaging, 3 d; cells co-treated with 5-aza-dC sensitizer; scaled so ellipticine positive control = 100% | activation, % at 7.58 µM | actives 0.055% (n = 360,000);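 active = mean normalized replicate activation at least 10% and every replicate at or above 10%; inconclusive = only one of the two criteria met; inactive = mean below 10% and not all replicates reach 10%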
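material = 68-5-11 XiGFP fibroblast line | medium = DMEM plus 5-aza-dC sensitizer | schedule = 3 days compound exposure | benchmarks = positive control ellipticine, 6 µM final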
NSD2 HMT inh: blocks human histone methyltransferase NSD2. inhibition, % at 12.5 µM. actives 0.54% (n = 310,000). NSD2 peptide methylation, AlphaScreen, 120 min; in the data active = inhibition above about 50%
Target sequence (O96028 whole entry, looked up): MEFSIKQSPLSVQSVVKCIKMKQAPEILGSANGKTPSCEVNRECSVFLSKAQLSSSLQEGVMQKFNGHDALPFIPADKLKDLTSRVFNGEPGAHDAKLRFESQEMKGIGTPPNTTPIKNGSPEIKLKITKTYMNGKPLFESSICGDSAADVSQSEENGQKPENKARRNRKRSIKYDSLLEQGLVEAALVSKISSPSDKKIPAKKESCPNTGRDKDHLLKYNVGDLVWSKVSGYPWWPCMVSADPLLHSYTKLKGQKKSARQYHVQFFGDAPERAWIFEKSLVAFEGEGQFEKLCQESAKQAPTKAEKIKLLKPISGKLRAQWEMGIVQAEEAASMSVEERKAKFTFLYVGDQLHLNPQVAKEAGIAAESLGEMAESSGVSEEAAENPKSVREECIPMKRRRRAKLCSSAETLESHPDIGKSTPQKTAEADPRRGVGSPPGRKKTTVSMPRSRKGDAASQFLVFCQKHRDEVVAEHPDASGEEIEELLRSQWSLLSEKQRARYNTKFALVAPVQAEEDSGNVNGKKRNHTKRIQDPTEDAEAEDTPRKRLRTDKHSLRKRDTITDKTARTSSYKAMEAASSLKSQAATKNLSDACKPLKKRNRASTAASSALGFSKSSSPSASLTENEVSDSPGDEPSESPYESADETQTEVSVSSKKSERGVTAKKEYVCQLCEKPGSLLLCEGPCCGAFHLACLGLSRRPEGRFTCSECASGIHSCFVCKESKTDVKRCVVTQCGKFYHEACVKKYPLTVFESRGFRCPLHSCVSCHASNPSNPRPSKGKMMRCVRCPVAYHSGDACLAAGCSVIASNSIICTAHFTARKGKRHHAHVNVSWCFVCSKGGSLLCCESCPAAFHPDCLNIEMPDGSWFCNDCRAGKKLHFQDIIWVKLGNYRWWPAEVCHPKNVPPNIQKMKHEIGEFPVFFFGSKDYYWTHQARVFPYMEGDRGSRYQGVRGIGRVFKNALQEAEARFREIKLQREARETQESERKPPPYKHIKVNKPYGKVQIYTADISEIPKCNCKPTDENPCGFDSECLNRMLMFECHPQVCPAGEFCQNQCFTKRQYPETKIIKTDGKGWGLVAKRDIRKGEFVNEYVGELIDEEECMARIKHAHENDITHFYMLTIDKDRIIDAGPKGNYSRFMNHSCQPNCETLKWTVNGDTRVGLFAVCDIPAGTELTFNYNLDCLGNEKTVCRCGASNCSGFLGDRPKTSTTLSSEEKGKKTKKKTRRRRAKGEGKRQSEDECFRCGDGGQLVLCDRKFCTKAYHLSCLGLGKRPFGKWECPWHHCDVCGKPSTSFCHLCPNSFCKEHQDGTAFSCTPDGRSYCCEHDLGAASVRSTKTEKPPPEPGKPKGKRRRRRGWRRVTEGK
A number is an active result; n = inactive; u = inconclusive; x = no result given.

SMILES | Wnt act | esBAF inh | CASP6 VEID inh | MITF TRPM1 HTS | XiGFP reactiv | NSD2 HMT inh
C[C@@H]1CN([C@@H](C)CO)C(=O)c2cc(/C=C/c3ccccc3)cnc2O[C@H]1CN(C)C(=O)C1CCCCC1 | x | n | n | x | n | x
CCOc1ccc(N2C(=O)CC(SCCN)C2=O)cc1 (stereo not drawn) | 34 | n | x | x | x | x
CC(C)c1cc(C(=O)NC2CCCCC2)no1 | x | n | x | n | x | n
Cc1ccc2nc(Cl)c(/C=C/C(=O)c3ccco3)cc2c1 | n | 50 | n | x | n | n
COc1ccc(OC)c(CCNC(=O)Cn2cccc2C(=O)c2ccccc2)c1 | n | n | n | n | n | n
COc1cc(CNc2ccc3[nH]c(=O)[nH]c3c2)ccc1OCc1ccc(F)cc1 | n | n | n | x | n | n
Cc1ccc(O)c(CN(C)Cc2cc(C)ccc2O)c1 | n | 51 | n | n | n | n
CCOC(=O)Cc1nnc(NC(=O)C(CC)Sc2nc(C)cc(=O)[nH]2)s1 (stereo not drawn) | n | n | 43 | x | n | x
COC(=O)c1c(C)[nH]c(C(=O)OCC(=O)c2ccc(C)s2)c1C | n | x | n | 89.0 | n | n
COc1ccc(-c2csc(N)n2)cc1 | x | x | x | n | n | n
COc1ccc(CN(C)C[C@@H]2Oc3ccc(NC(=O)CCCN(C)C)cc3C(=O)N([C@@H](C)CO)C[C@H]2C)cc1 | x | n | n | x | n | x
C[C@@H]1CN([C@H](C)CO)S(=O)(=O)c2ccc(C#CC3CC3)cc2O[C@H]1CN(C)C(=O)C1CCC1 | x | n | n | x | n | x
CC(=O)c1ccc(OC(C)c2nc3ccccc3s2)cc1 (stereo not drawn) | n | 53.0 | n | n | n | n
CCC12CN(C(=O)c3ccco3)CC(CC)(CN(C(=O)c3ccco3)C1)C2=O | n | n | 55.3 | n | n | n
C[C@@H]1CN([C@H](C)CO)C(=O)c2cc(C#CCN(C)C)cnc2O[C@H]1CN(C)Cc1cccc(C(=O)O)c1 | x | x | n | x | n | x
O=C(C[C@H]1C[C@H]2c3cc(NC(=O)CC4CC4)ccc3O[C@H]2[C@@H](CO)O1)NCc1ccc2c(c1)OCO2 | x | n | n | x | n | x
C[C@@H]1CCCCO[C@@H](CN(C)CC2CC2)[C@@H](C)CN([C@H](C)CO)C(=O)c2cc(NS(C)(=O)=O)ccc2O1 | x | n | n | x | n | x
Cc1ccc(SC[C@H](CC(C)C)N2CCN(C)CCC2=O)cc1 | n | 58 | n | n | n | x
Cc1ccc(N2CCN(C(=O)c3cn(CC4CCCCC4)nn3)C(C)C2)cc1 (stereo not drawn) | 40 | x | n | n | n | n
O=C(/C=C/c1ccccc1)Nc1cccc(C(=O)N2CCCC2)c1 | n | n | n | n | x | x
Cc1cc(C)c(C(=O)CN2C(=O)NC3(CCCCC3)C2=O)cc1C | n | x | n | n | n | n
N#C/C(=C(/O)c1ccco1)c1nc2ccccc2s1 | n | 58.0 | n | n | n | n
Oc1ccc(-c2nc3ccccc3s2)c(O)c1 | 58 | x | n | n | n | n
C/C(=N\NC(=O)c1ccc(Cl)cc1)c1ccccn1 | n | n | n | x | n | n
Nc1nc(-c2ccc(-c3ccccc3)cc2)cs1 | n | 59.4 | n | n | n | n
SMILES | Wnt act | esBAF inh | CASP6 VEID inh | MITF TRPM1 HTS | XiGFP reactiv | NSD2 HMT inh
C=CCSc1nnc(-c2sc(-c3ccccc3)nc2C)n1C | 33.1 | x | x | x | x | n
COc1cccc(-c2ccc3nccn3c2)c1 | n | 49.4 | n | x | n | x
COC(=O)c1ccc(NC(=O)c2cc3sccc3n2C)cc1 | n | 55 | x | n | x | x
Cc1ccc(NC(=O)c2cc(-c3ccco3)on2)cc1 | x | x | x | 89.6 | x | n
O=C(Nc1ccccc1Cl)c1cc(C2CCCN(C(=O)CCc3ccccc3)C2)on1 (stereo not drawn) | n | n | n | x | n | n
COc1cc(CNc2ccc3[nH]c(=O)[nH]c3c2)ccc1OCc1ccccc1F | n | 47 | n | n | n | n
COc1ccc(NC(=O)N(C)C[C@@H]2OCCCC[C@H](C)Oc3ccc(NS(=O)(=O)c4ccc(OC)cc4)cc3C(=O)N([C@H](C)CO)C[C@H]2C)cc1 | x | x | n | x | n | x
CC(C)C(C(=O)Nc1ccc2c(c1)OCO2)N1C(=O)c2ccccc2C1=O (stereo not drawn) | x | n | x | n | x | n
O=C(OCc1ccc(Cl)c(Cl)c1)c1ccccn1 | x | n | x | n | x | n
O=c1[nH]c(Nc2ccccc2)cc2cc(Br)ccc12 | n | n | 99 | n | n | x
CCCNC(=O)N1CC2(CN(S(=O)(=O)CC)C2)c2c(n(C)c3cc(OC)ccc23)[C@@H]1CO | x | x | n | x | n | x
CCC(C)/C(C)=N/NC(=O)c1cn(-c2ccccc2)nc1-c1ccccc1 (stereo not drawn) | x | x | x | n | n | n
O=C(Nc1ccc(NC(=O)C2CC2)cn1)c1ccccc1Cl | 37 | 42 | x | n | x | n
CN(C)c1ccc(/C=C/c2ccc3ccccc3n2)cc1 | x | n | n | n | x | n
COc1ccc(-c2ccc3c(c2)O[C@@H](CN(C)Cc2ccccc2C(=O)O)[C@@H](C)CN([C@@H](C)CO)S3(=O)=O)cc1 | x | n | n | x | n | x
COC(=O)CC1=NN(c2ccccc2)C(=O)/C1=C\c1ccc(OC)cc1 | x | x | x | n | x | n
OCCCCCN=c1cc(-c2ccccc2)oc2ccc(Cl)cc12 | x | 78.1 | x | n | x | n
NC(=O)c1oc2ccccc2c1NC(=O)c1nc2ccccc2s1 | x | 62.9 | x | n | x | n
COc1cc(/C=C/c2ccc3cccc(O)c3n2)cc(Cl)c1OC | 46.7 | n | n | n | n | x
O=C(CN1C(=O)/C(=C/c2ccco2)SC1=S)Nc1ccc(C(=O)O)c(O)c1 | n | n | 73.3 | n | n | 135.0
O=C(Nc1ccc(O)cc1)c1cc2ccccc2c(=O)s1 | n | 49 | n | 100 | n | n
O=C(c1cc(-c2cccc(Cl)c2)on1)N1CCN(c2ccccc2)CC1 | n | n | n | n | n | n
COc1cc2sc3cc(NCCCN4CCOCC4)ccc3c(=O)c2cc1OC | n | 55 | n | n | n | x
CC(C)NC(=O)N1C[C@@H]2C(c3ccc(Br)cc3)[C@H](C1)N2Cc1ccc(F)cc1 (stereo partly drawn) | x | x | x | x | n | x
COc1cc(/C=N\Nc2nc3ccccc3o2)cc(OC)c1OC | u | 50.6 | x | n | x | n
COCC(=O)Nc1cccc(Br)c1 | n | n | x | n | x | x
C/C(=N\NC(=O)c1ccccc1C)c1ccc(NC(=O)c2cccs2)cc1 | x | 53.2 | x | n | x | n
CC(=O)NCCC(=O)Nc1nc2ccc(Oc3ccccc3)cc2s1 | n | n | n | 109.5 | n | n
Cc1cc(NC(=O)c2ccc3nccnc3c2)ccc1Br | 66 | n | n | n | n | n
